PMI act: activators of human phosphomannose isomerase. P34949. purified human PMI, coupled resazurin fluorescence, 20 min; active compounds read high; 1 = vehicle control, 0 substrate-free wells. activation factor at 20 µM. 190,000 tested, 0.005% active;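 active = activation factor of 2 or more at 20 µM, relative to plate controls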
ABCG2 block: blocks JC-1 efflux by human ABCG2 transporter; IgMXP3 cells, flow cytometry; inhibition, % at 6.6 µM; 190,000 tested, 0.1% active; AID 1325;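 active = inhibition above 80%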
Target sequence (Q9UNQ0 whole entry, looked up): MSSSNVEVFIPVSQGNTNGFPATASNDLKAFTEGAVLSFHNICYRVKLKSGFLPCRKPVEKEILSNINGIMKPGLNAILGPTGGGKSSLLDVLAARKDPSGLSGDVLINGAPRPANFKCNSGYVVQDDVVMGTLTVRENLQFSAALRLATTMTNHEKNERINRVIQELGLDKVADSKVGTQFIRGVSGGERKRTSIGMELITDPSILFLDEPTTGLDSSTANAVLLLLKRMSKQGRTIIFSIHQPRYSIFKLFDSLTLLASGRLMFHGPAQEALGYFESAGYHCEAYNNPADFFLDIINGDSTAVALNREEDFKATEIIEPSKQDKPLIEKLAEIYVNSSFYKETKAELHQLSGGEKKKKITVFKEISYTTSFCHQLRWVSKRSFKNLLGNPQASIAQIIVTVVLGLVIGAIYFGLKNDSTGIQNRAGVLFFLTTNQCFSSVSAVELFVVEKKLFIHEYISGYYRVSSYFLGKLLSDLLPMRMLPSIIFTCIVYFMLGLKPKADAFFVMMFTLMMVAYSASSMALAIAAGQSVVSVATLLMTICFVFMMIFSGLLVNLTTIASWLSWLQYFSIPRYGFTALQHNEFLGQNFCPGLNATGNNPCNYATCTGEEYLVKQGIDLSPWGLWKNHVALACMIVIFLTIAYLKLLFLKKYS
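Measure – % inhibition of efflux relative to nicardipine and DMSO · Test system – ABCG2 IgMXP3 and barcoded ABCB1 CCRF-Adr cell mix · Control set – nicardipine as high control, DMSO as low control · Compound – one concentration, 6.6 µM final · Signal – flow cytometry of retained JC-1 fluorescence · Timing – 10 min exposure at 25 °C with rotation, no wash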
ROMK primary: human ROMK K+ channel modulation, primary screen; Tet-inducible ROMK, thallium flux fluorescence; actives lie on both sides; B-score at 10 µM; AID 1918; P48048; 130,000 tested, 2% active;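 active = signal ratio slope over the read window, or its plate-corrected B-score, at least 3 SD from the plate mean, either direction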;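 also: B-score of the F/F0 ratio slope over 7 to 12 s after thallium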
PMI act satM6P: PMI (human) activation, high substrate | P34949 | coupled PMI enzyme assay, resazurin fluorescence, 20 min; active compounds read high; 1 = untreated enzyme, 0 = substrate-free blank | activation factor at 20 µM | 190,000 tested, 0.34% active | AID 1216;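 active = activation factor of 2 or more at 20 µM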
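Test system: human phosphomannose isomerase with PGI, G6PDH, diaphorase coupling enzymes / Doses: 20 µM compound, 1% DMSO / Times: enzyme reaction with compound 20 min at room temperature / Measured by: Diaphorase-driven resazurin-to-resorufin fluorescence, excitation 544, emission 590 nm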
ABCB1 block: inhibitors of human ABCB1 transporter, ABCG2 counter-screen | inhibition, % at 6.6 µM | 190,000 tested, 0.067% active | P08183 | CCRF-Adr cells, JC-1 efflux, flow cytometry; in the data active = inhibition above about 40%;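 also: higher value means more JC-1 retained so stronger ABCB1 efflux block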
KCC2 mod: KCC2 (human) Cl- transport modulation. KCC2 cells, thallium flux FluoZin-2 fluorescence. B-score of Tl+ flux slope (higher = more flux/activation; lower = inhibition) at 10 µM. 190,000 tested, 2.2% active. AID 1456;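 active = thallium flux slope and its plate-corrected score both differing from the plate sample mean at a set confidence after two filtering rounds, in either direction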;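 also: slope of fluorescence scaled to starting intensity during 10 to 20 s after thallium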
Of the large screens only hits and unclear results are named; the others gave an inactive call. Rows were chosen to be rich in hits. Some 3.3% of all compounds tested hit in one or more screens of this group.

COc1ccc(C(=O)NN(c2ccccc2)c2ccccc2)cc1	none (no result: ROMK primary, KCC2 mod)
CCN(CC)C(=S)SCC(=O)Nc1nc(=O)c2ccccc2s1	KCC2 mod 16
CCCn1c(SC(C(=O)Nc2cccc(OC)c2)c2ccccc2)nc2ccccc2c1=O (centres undefined)	none
CCOc1ccccc1NC(=O)c1c(NC(=O)CCC(=O)O)sc2c1CCCCC2	PMI act satM6P 2.1
CC(=O)Nc1ccc(S(=O)(=O)Nc2ccc(C)c([N+](=O)[O-])c2)cc1	none
Cc1ccc2oc(-c3cccc(NC(=S)NC(=O)c4cccs4)c3)nc2c1	KCC2 mod 7.7 (no result: ROMK primary)
CCOc1cccc(C(=O)Nc2ccc3oc(-c4cccnc4)nc3c2)c1	none (no result: PMI act, ABCG2 block, ROMK primary, PMI act satM6P, ABCB1 block)
O=C(NCCCN1CCOCC1)c1c(O)c2cc(Br)cc(Br)c2[nH]c1=O	ROMK primary -3.32 (no result: ABCG2 block, ABCB1 block)
COc1ccc(N(C(=O)c2ccco2)S(=O)(=O)c2cccs2)cc1	KCC2 mod -2.8
Brc1ccc(/C=N/Nc2ccccc2)cc1	PMI act satM6P 2.4
Cn1c(=O)c2c(nc(N3CCN(c4ccccc4)CC3)n2CCCc2ccccc2)n(C)c1=O	none (no result: ROMK primary)
COCCN(C(=S)Nc1c(C)cccc1C)C(C)c1ccco1 (centres undefined)	none (no result: PMI act, ABCG2 block, ROMK primary, PMI act satM6P, ABCB1 block)
CS(=O)(=O)N(CC(=O)NCc1ccc2c(c1)OCO2)Cc1ccccc1	none
CC(C)OC(=O)c1c(NS(=O)(=O)c2ccccc2)sc2c1CCCC2	KCC2 mod 23
C/C(C/C(C)=C1/SC(=S)NC1=O)=C1\SC(=S)NC1=O	none
Nn1c(=O)c2ccccc2n2c(SCc3ccc(C(F)(F)F)cc3)nnc12	none
COC(=O)c1c(NC(=O)c2ccccc2)sc(C(=O)c2ccccc2)c1C	KCC2 mod 8.42 (no result: ROMK primary)
Cc1cccc(/C=c2\s/c(=C\C(=O)C(C)(C)C)[nH]c2=O)c1	KCC2 mod 12 (no result: ROMK primary)
O=C(NC(=S)N(CCCCO)C1CCCCC1)c1sc2ccccc2c1Cl	ROMK primary 3.15 (no result: KCC2 mod)
CC1CCCC(NC(=S)NC(=O)c2cncc(Br)c2)C1C (centres undefined)	KCC2 mod 51
Brc1ccc(N=C(c2ccccc2)c2ccncc2)cc1	none
CC1=NN(c2nc(-c3ccccc3)cs2)C(=O)C1	none (no result: ROMK primary, KCC2 mod)
Fc1ccccc1/C=C1\CCCC2=C1NC(=S)NC2c1ccccc1F (centres undefined)	PMI act satM6P 2.2
Cc1ccc(S(=O)(=O)N2C(=O)/C(=C3\SC(=S)NC3=O)c3ccccc32)cc1	none (no result: PMI act, ABCG2 block, ROMK primary, PMI act satM6P, ABCB1 block)
O=C(NCc1cccnc1)c1ccccc1NS(=O)(=O)c1ccc(F)cc1F	none (no result: PMI act, ABCG2 block, ROMK primary, PMI act satM6P, ABCB1 block)
Cc1cc(C)c2c(N)c(C(=O)NCc3ccco3)sc2n1	PMI act satM6P 2 (no result: ROMK primary)
[O-]C1=N/[N+](=C/c2ccc(Cl)c(Cl)c2)CC1	none
O=C(NNC(=O)c1sccc1-n1cccc1)c1ccc(Cl)cc1	KCC2 mod 15 (no result: ROMK primary)
CCCCn1nnc(NC(=S)NC(=O)c2ccc(-c3cccc(Cl)c3Cl)o2)n1	KCC2 mod 34 (no result: ROMK primary)
C=CCSC1=NC(=O)/C(=C/c2cccs2)S1	ROMK primary -5.7 (no result: ABCB1 block)
Cc1ccc(CN/C=C/C(=O)c2ccc(Br)cc2)cc1	none (no result: ROMK primary)
Cc1cccc(-n2cnc(C(=O)N/N=C/c3ccccc3)c2)n1	none (no result: ROMK primary)
Cc1cc(C)c2c(c1)/C(=N/NC(=S)Nc1ccc(F)cc1)CCC2	KCC2 mod 2.9
C/C(=N\N=C\c1ccc(N(C)C)cc1)c1cccc([N+](=O)[O-])c1	PMI act satM6P 2.3
Cc1ccc(C2c3c(oc4ccc(Cl)cc4c3=O)C(=O)N2CCCN2CCOCC2)o1 (centres undefined)	KCC2 mod 6.6 (no result: ROMK primary)
Clc1ccc(-c2cn3cccnc3n2)cc1Cl	PMI act satM6P 2 (no result: ROMK primary)
CCN(CC)CC#CCC(C)(c1ccccc1)c1ccccc1	none
O=C1OC(c2ccco2)=N/C1=C\c1ccc(-c2cccc(C(F)(F)F)c2)o1	none (no result: ROMK primary)
O=C(O)CCNS(=O)(=O)c1ccc2ccccc2c1	none
